Where a name gives a salt, the structure may show the parent alone. Read-outs that look alike come from different tables or passages of the source.
Key:
σ1 receptor = σ1 receptor (Mus musculus, UniProt O55242); assay: [3H]; type: binding
[1] = system: capsaicin-sensitized mice; assay: Capsaicin-induced mechanical hypersensitivity; type: in vivo, mouse
mice = assay: Rotarod test; type: in vivo, mouse; settings: for Effect on rotarod latency: 45 min after s.c., mg/kg: HP 0.06, HP-Met-I 64, HP-Met-II 0.25, (−)-sulpiride 100, HP-Met-III 128, PRE-084 64; for Effect of PRE-084 on the drug's effect in the rotarod test: PRE-084 64 mg/kg s.c., HP 0.125 mg/kg, HP-Met-II 1 mg/kg s.c.
Procedure, shortened: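 Female CD-1 mice (25–30 g), housed at 21 ± 1°C on a 12-h light/dark cycle. Motor coordination was tested on an accelerating rotarod. Latency to fall was recorded before injection (time 0) and 45 min after s.c. dosing. PRE-084 was injected s.c. immediately before the other drug, at a separate site. Controls received an equal volume of vehicle.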

[2] = from dose–response curves, s.c., capsaicin 1 µg i.pl., 0.5 g force
[3] = read-out: IC50 (concentration of unlabeled drug that inhibited the specific binding of [3H](+)-pentazocine by 50%), mouse brain membranes P2 fraction, 5 nM [3H](+)-pentazocine, 240 min, 30°C, pH 8
[4] = naloxone 1 mg/kg s.c., morphine 0.25, HP 0.06, HP-Met-II 0.25, HP-Met-I 64 mg/kg s.c.

Compound: OC1(c2ccc(Cl)cc2)CCNCC1 [Haloperidol metabolite I, 4-(4-chlorophenyl)-4-hydroxypiperidine]
- IC50 (σ1 receptor): 254 ± 18.4 nM
- Emax (maximum antiallodynic effect) [1, 2]: 62.27 ± 6.99%
- Effect of PRE-084 on the antiallodynic effect of the drug ([1]; mouse, in vivo): completely and dose-dependently prevented
- Effect of naloxone on the antiallodynic effect of the drug ([1]; mouse, in vivo): did not significantly modify
- Effect on rotarod latency (mice): no effect

Compound: Cl.O=C(OCCN1CCOCC1)C1(c2ccccc2)CCCCC1 [PRE-084, 2-(4-morpholinethyl)1-phenylcyclohexanecarboxylate) hydrochloride]
- IC50 (σ1 receptor; [3]): 171 ± 18.4 nM

Compound: OC(CCCN1CCC(O)(c2ccc(Cl)cc2)CC1)c1ccc(F)cc1 (stereo not drawn) [Haloperidol metabolite II, 4-(4-chlorophenyl)-α-(4-fluorophenyl)-4-hydroxy-1-piperidinebutanol]
- IC50 (σ1 receptor): 12.8 ± 0.69 nM
- Emax (maximum antiallodynic effect) [1, 2]: 100%
- Effect of naloxone on the antiallodynic effect of the drug [1, 4]: did not significantly modify
- Antiallodynic effect at higher doses ([1]; s.c., HP 0.125 mg/kg, HP-Met-II 1 mg/kg): 100%
- Effect on rotarod latency (mice): no effect
- Effect of PRE-084 on the drug's effect in the rotarod test (mice): not prevented

Compound: O=C(CCCN1CCC(O)(c2ccc(Cl)cc2)CC1)c1ccc(F)cc1 [Haloperidol, haloperidol]
- Antiallodynic effect at higher doses ([1]; mouse, in vivo): 100%
- Effect of PRE-084 on the antiallodynic effect of the drug ([1]; mouse, in vivo): dose-dependent reversion
- Effect of naloxone on the antiallodynic effect of the drug ([1]; mouse, in vivo): did not significantly modify
- Emax (maximum antiallodynic effect) ([1]; mouse, in vivo, sc): 100%
- Effect on rotarod latency (mice): no effect
- Effect of PRE-084 on the drug's effect in the rotarod test (mice): not prevented

Compound: Cl.O=C(OCCN1CCOCC1)C1(c2ccccc2)CCCCC1 [PRE-084]
- Effect on rotarod latency (mice): devoid of any effect

Compound: COc1cc(CNC(=O)CCCC/C=C/C(C)C)ccc1O [capsaicin]
- Decrease in the EF50 value for inducing paw withdrawal in comparison to control mice ([1]; capsaicin 1 µg i.pl. vs DMSO-treated): 9.4 fold
- EF50 (force producing half the maximal reduction in paw withdrawal latency time) ([1]; capsaicin 1 µg i.pl., 15 min before stimulation, forces 0.05–8 g): 0.30 ± 0.02 g

Compound: CS(=O)(=O)c1ccc(C2=C(c3ccccc3)C(=O)OC2)cc1 [rofecoxib]
- IC50 (σ1 receptor): > 10000 nM

Compound: Clc1cccc(Cl)c1N=C1NCCN1 [clonidine]
- IC50 (σ1 receptor): > 10000 nM

Compound: CN1CCN(CCc2ccc(Cl)c(Cl)c2)CC1.Cl.Cl [BD-1063, 1-[2-(3,4-dichlorophenyl)ethyl]-4-methylpiperazine dihydrochloride]
- Effect of PRE-084 on the antiallodynic effect of the drug ([1]; mouse, in vivo): completely antagonized

Compound: CCN1CCC[C@H]1CNC(=O)c1cc(S(N)(=O)=O)ccc1OC [(−)-Sulpiride, (−)-sulpiride]
- IC50 (σ1 receptor): > 10000 nM
- ED50 (dose producing half of the maximal antiallodynic effect) ([1]; mouse, in vivo): Inactive^a
- Effect on rotarod latency (mice): devoid of any effect

Compound: NCC1(CC(=O)O)CCCCC1 [gabapentin]
- IC50 (σ1 receptor): > 10000 nM

Compound: CN1CC[C@]23c4c5ccc(O)c4O[C@H]2[C@@H](O)C=C[C@H]3[C@H]1C5 [morphine, morphine hydrochloride]
- Effect of naloxone on the antiallodynic effect of the drug [1, 4]: reversed

Compound: O=C(O)CCC(=O)c1ccc(F)cc1 [Haloperidol metabolite III, p-fluorobenzoylpropionic acid]
- IC50 (σ1 receptor; [3]): > 10000 nM
- Effect on rotarod latency (mice): devoid of any effect

Reference: article PMC2695546 (Psychopharmacology, 2009)
